# Laboratory results from PubChem BioAssay AID488811 (Sanford-Burnham Center for Chemical Genomics, 2010).
# Active and inactive are the calls of the source.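 Rule for the calls: active = mean EC50 below 10 µM; inactive = the rest.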
# Molecular target: Apelin receptor (Homo sapiens) (UniProt P35414)
# Test: APJ agonists, beta-arrestin recruitment, SAR follow-up, cell-based, luminescence (AID 488811)
# Details: CHO-K1 AGTRL-1 PathHunter beta-arrestin
# Procedure, shortened: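 Material: CHO-K1 cells with ProLink-tagged APJ and β-arrestin–β-gal acceptor fusion; dosing: compound dose series, 2 mM DMSO stocks; times: cells seeded overnight, compounds 90 min at 25 °C, dark; signal: β-gal complementation luminescence, 60 min reagent incubation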
# Apelin receptor (Homo sapiens), sequence (P35414 whole entry, looked up): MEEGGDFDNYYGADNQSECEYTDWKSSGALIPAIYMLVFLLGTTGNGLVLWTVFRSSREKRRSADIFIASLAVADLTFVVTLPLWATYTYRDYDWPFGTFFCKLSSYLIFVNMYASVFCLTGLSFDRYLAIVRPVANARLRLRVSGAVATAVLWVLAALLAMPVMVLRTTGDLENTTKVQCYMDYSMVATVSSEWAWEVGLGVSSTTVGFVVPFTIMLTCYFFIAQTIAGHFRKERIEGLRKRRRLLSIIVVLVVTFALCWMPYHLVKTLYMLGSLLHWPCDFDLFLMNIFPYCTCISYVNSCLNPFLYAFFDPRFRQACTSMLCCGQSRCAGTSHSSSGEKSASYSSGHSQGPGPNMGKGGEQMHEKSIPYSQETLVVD
row,SMILES,EC50
1,C=CCSc1nc(O)c(CC)c(=O)n1C1CCCCC1,> 79 µM (inactive)
2,CCN1/C(=C\C=C2/SC(=S)N(C)C2=O)Sc2ccccc21,> 79 µM (inactive)
3,CC1=CC(=NOS(=O)(=O)c2ccc(Cl)cc2)C=C(C)C1=O,2.9 µM
4,CCCCSc1nnc(NC(=O)CSc2nc3ncccc3[nH]2)s1,> 79 µM (inactive)
5,CCc1c(O)n(C2CCCCC2)c(=S)[nH]c1=O,> 79 µM (inactive)
6,COc1ccccc1-n1c(SCC(=O)c2ccccc2)nc(O)cc1=O,inactive
7,CC1=C/C(=N/OS(=O)(=O)c2ccccc2)C(C)=CC1=O,6.82 µM
8,CCN1C(c2ccccc2)=C(c2ccccc2)S/C1=C/C=C1\SC(=S)N(C)C1=O,3.44 µM
9,CC1=CC(=NOS(=O)(=O)c2ccc(C)cc2)C=C(C)C1=O,2.52 µM
10,Cc1ccc(S(=O)(=O)Nc2nc(-c3ccccc3)cs2)cc1,> 79 µM (inactive)
11,CC1=CC(=O)C(C(C)C)=C/C1=N/OS(=O)(=O)c1ccccc1,5.98 µM
12,CC1=C/C(=N\OS(=O)(=O)c2ccc(Cl)cc2)C=CC1=O,> 79 µM (inactive)
13,C=CCSc1nc(O)c(CC)c(=O)n1-c1ccc(C)cc1,> 79 µM (inactive)
14,CC1=C/C(=N/OS(=O)(=O)c2ccc(C)cc2)C=CC1=O,> 79 µM (inactive)
15,Cc1ccc(S(=O)(=O)ON=C2C=CC(=O)C=C2)cc1,> 79 µM (inactive)
16,O=S(=O)(Nc1nc(-c2ccccc2)cs1)c1ccc(Cl)cc1,> 79 µM (inactive)
17,CC1=C(C)C(=NOS(=O)(=O)c2ccc(C)cc2)C=CC1=O,> 79 µM (inactive)
18,CCCCSc1nc(O)c(CC)c(=O)n1C1CCCCC1,> 79 µM (inactive)
19,CC1=C/C(=N/OS(=O)(=O)c2ccc(C)cc2)C(C(C)C)=CC1=O,9.9 µM
20,O=S(=O)(Nc1nc(-c2ccccc2)cs1)c1ccc(Br)cc1,> 79 µM (inactive)
21,COc1ccc(S(=O)(=O)ON=C2C=C(C)C(=O)C(C)=C2)cc1,2.56 µM
22,CCc1c(O)nc(SCc2ccccc2)n(C(C)CC)c1=O (stereo not drawn),> 79 µM (inactive)

row,SMILES,EC50
1,CC1=CC(=NOS(=O)(=O)c2ccccc2)C=C(C)C1=O,2.5 µM
2,CCc1c(O)nc(SCc2ccccc2)n(C2CCCCC2)c1=O,> 79 µM (inactive)
3,CC1=CC(=O)C(C(C)C)=CC1=NOS(=O)(=O)c1ccccc1,5.74 µM
4,C=CCSc1nc(O)c(CC)c(=O)n1C(C)CC (stereo not drawn),inactive
5,CC1=CC(=NOS(=O)(=O)c2ccccc2)C=CC1=O,> 79 µM (inactive)
6,Cc1cc(C)n2nc3nc(N4CCOCC4)nc(-c4ccccc4)c3c2n1,> 79 µM (inactive)
7,CN(C)CCSc1nc(O)c(-c2ccccc2)c(=O)n1-c1ccccc1,> 79 µM (inactive)
8,CC1=CC(=NOS(=O)(=O)c2ccccc2)C(C(C)C)=CC1=O,7.43 µM
9,CC1=CC(=O)C=C/C1=N\OS(=O)(=O)c1ccc(C)cc1,> 79 µM (inactive)
10,CCc1c(O)nc(SC(C)CC)n(C(C)CC)c1=O (stereo not drawn),inactive
11,CCSc1nc(O)c(CC)c(=O)n1C1CCCCC1,> 79 µM (inactive)
12,CCc1c(O)nc(SC)n(C2CCCCC2)c1=O,> 79 µM (inactive)
13,CSc1nc(=O)cc(N)n1-c1ccc(C)cc1,> 79 µM (inactive)
14,CC1=CC(=O)C=C(C)C1=NOS(=O)(=O)c1ccccc1,> 79 µM (inactive)
15,CCN1/C(=C/C(=O)c2sc(=S)n(CC)c2O)Sc2ccccc21,> 79 µM (inactive)
16,CCSc1nc(O)c(CC)c(=O)n1C(C)CC (stereo not drawn),inactive
17,CC1=C/C(=N\OS(=O)(=O)c2ccc(C)cc2)C(C)=CC1=O,5.4 µM
18,CCc1c(O)nc(SC)n(C(C)CC)c1=O (stereo not drawn),> 79 µM (inactive)
19,C=CCn1c(SCc2ccccc2)nc(O)c(CC)c1=O,> 79 µM (inactive)
20,CCCSc1nc(O)c(CC)c(=O)n1C(C)CC (stereo not drawn),inactive
21,COc1ccc(S(=O)(=O)O/N=C2\C=C(C(C)C)C(=O)C=C2C)cc1,4.93 µM
